# Assay results reported in ChEMBL document CHEMBL3120143, “Use of 2'-spirocyclic ethers in HCV nucleoside design” (J Med Chem, 2014).
# Test system: Hepatitis C virus
# Experiment: Antiviral activity against HCV genotype 1b infected in human ET-Lunet cells assessed as inhibition of HCV RNA replication after 4 days by firefly luciferase reporter gene assay
# Type: functional, organism-based, Hepacivirus hominis
# Conditions: 96 h
# Outline: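 ET-Lunet cells carrying genotype 1b replicon seeded at 3000 cells/well, exposed 4 days to serially diluted compound; HCV RNA replication read as firefly luciferase luminescence (Bright-Glo). EC50 taken as concentration giving 50% inhibition, from curve fitting.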
row,Compound,EC50
1,COc1nc(N)nc2c1ncn2[C@@H]1O[C@H](CO[P@@](=O)(N[C@@H](C)C(=O)OCC(C)(C)C)Oc2ccccc2)[C@@H](O)[C@]12CCO2,1.02 µM
2,COc1nc(N)nc2c1ncn2[C@@H]1O[C@H](CO[P@](=O)(N[C@@H](C)C(=O)OCC(C)C)Oc2ccccc2)[C@@H](O)[C@]12CCO2,4.42 µM
3,CC(C)OC(=O)[C@H](C)NP(=O)(OC[C@H]1O[C@@H](n2ccc(N)nc2=O)[C@@]2(CCO2)[C@@H]1O)Oc1ccccc1 (stereo not given in full),16.7 µM
4,COc1nc(N)nc2c1ncn2[C@@H]1O[C@H](CO[P@](=O)(N[C@@H](C)C(=O)OCC(C)(C)C)Oc2ccccc2)[C@@H](O)[C@]12CCO2,9.31 µM
5,COc1nc(N)nc2c1ncn2[C@@H]1O[C@H](CO[P@@](=O)(N[C@@H](C)C(=O)OC2CCCC2)Oc2ccccc2)[C@@H](O)[C@]12CCO2,0.45 µM
6,O=c1ccn([C@@H]2O[C@H](CO)[C@@H](O)[C@]23CCCO3)c(=O)[nH]1,> 100 µM
7,CCOC(=O)[C@H](C)N[P@](=O)(OC[C@H]1O[C@@H](n2cnc3c(OC)nc(N)nc32)[C@@]2(CCO2)[C@@H]1O)Oc1ccccc1,0.86 µM
8,O=c1ccn([C@@H]2O[C@H](CO)[C@@H](O)[C@@]23CCO3)c(=O)[nH]1,> 100 µM
9,COc1nc(N)nc2c1ncn2[C@@H]1O[C@H](CO[P@@](=O)(N[C@@H](C)C(=O)OC(C)C)Oc2ccccc2)[C@@H](O)[C@]12CCO2,0.0045 µM
10,COc1nc(N)nc2c1ncn2[C@@H]1O[C@H](CO[P@@](=O)(N[C@@H](C)C(=O)OCC(C)C)Oc2ccccc2)[C@@H](O)[C@]12CCO2,0.57 µM
11,COc1nc(N)nc2c1ncn2[C@@H]1O[C@H](CO[P@](=O)(N[C@@H](C)C(=O)OC2CCCC2)Oc2ccccc2)[C@@H](O)[C@]12CCO2,0.67 µM
12,O=c1ccn([C@@H]2O[C@H](CO)[C@@H](O)[C@@]23CCCO3)c(=O)[nH]1,14.9 µM
13,COC(=O)[C@H](C)NP(=O)(OC[C@H]1O[C@@H](n2ccc(=O)[nH]c2=O)[C@]2(CCO2)[C@@H]1O)Oc1ccccc1 (mixture of isomers),28.5 µM
14,CCCCOC(=O)[C@H](C)N[P@@](=O)(OC[C@H]1O[C@@H](n2cnc3c(OC)nc(N)nc32)[C@@]2(CCO2)[C@@H]1O)Oc1ccccc1,3.1 µM
15,COC(=O)[C@H](C)NP(=O)(OC[C@H]1O[C@@H](n2ccc(=O)[nH]c2=O)[C@@]2(CCO2)[C@@H]1O)Oc1ccccc1 (mixture of isomers),16.7 µM
16,COC(=O)[C@H](C)NP(=O)(OC[C@H]1O[C@@H](n2cnc3c(OC)nc(N)nc32)[C@@]2(CCO2)[C@@H]1O)Oc1ccccc1 (mixture of isomers),7.16 µM
17,COc1nc(N)nc2c1ncn2[C@@H]1O[C@H](CO[P@](=O)(N[C@@H](C)C(=O)OC(C)C)Oc2ccccc2)[C@@H](O)[C@]12CCO2,4.52 µM
18,Nc1ccn([C@@H]2O[C@H](CO)[C@@H](O)[C@]23CCCO3)c(=O)n1,> 100 µM
19,Nc1ccn([C@@H]2O[C@H](CO)[C@@H](O)[C@@]23CCCO3)c(=O)n1,> 100 µM
20,COc1nc(N)nc2c1ncn2[C@@H]1O[C@H](COP(=O)(N[C@@H](C)C(=O)OCC(C)(C)C)Oc2cccc3ccccc23)[C@@H](O)[C@]12CCO2 (mixture of isomers),0.31 µM

# Test system: not listed separately
# Experiment: Cytotoxicity against human Lunet cells expressing ET subgenomic replicon after 4 days by Celltitre-Glo assay
# Type: cell-based
# Conditions: not given
# Outline: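 ET-Lunet replicon cells, 3000 cells/well, incubated 4 days with serially diluted compound; proliferation/viability by CellTiter-Glo luminescence; CC50 = concentration giving 50% inhibition, curve-fitted.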
row,Compound,CC50 at 96 h
1,COc1nc(N)nc2c1ncn2[C@@H]1O[C@H](CO[P@@](=O)(N[C@@H](C)C(=O)OCC(C)(C)C)Oc2ccccc2)[C@@H](O)[C@]12CCO2,> 20 µM
2,COc1nc(N)nc2c1ncn2[C@@H]1O[C@H](CO[P@](=O)(N[C@@H](C)C(=O)OCC(C)C)Oc2ccccc2)[C@@H](O)[C@]12CCO2,> 20 µM
3,CC(C)OC(=O)[C@H](C)NP(=O)(OC[C@H]1O[C@@H](n2ccc(N)nc2=O)[C@@]2(CCO2)[C@@H]1O)Oc1ccccc1 (stereo not given in full),> 100 µM
4,COc1nc(N)nc2c1ncn2[C@@H]1O[C@H](CO[P@](=O)(N[C@@H](C)C(=O)OCC(C)(C)C)Oc2ccccc2)[C@@H](O)[C@]12CCO2,> 20 µM
5,COc1nc(N)nc2c1ncn2[C@@H]1O[C@H](CO[P@@](=O)(N[C@@H](C)C(=O)OC2CCCC2)Oc2ccccc2)[C@@H](O)[C@]12CCO2,> 20 µM
6,O=c1ccn([C@@H]2O[C@H](CO)[C@@H](O)[C@]23CCCO3)c(=O)[nH]1,> 100 µM
7,CCOC(=O)[C@H](C)N[P@](=O)(OC[C@H]1O[C@@H](n2cnc3c(OC)nc(N)nc32)[C@@]2(CCO2)[C@@H]1O)Oc1ccccc1,> 20 µM
8,O=c1ccn([C@@H]2O[C@H](CO)[C@@H](O)[C@@]23CCO3)c(=O)[nH]1,> 100 µM
9,COc1nc(N)nc2c1ncn2[C@@H]1O[C@H](CO[P@@](=O)(N[C@@H](C)C(=O)OC(C)C)Oc2ccccc2)[C@@H](O)[C@]12CCO2,> 20 µM
10,COc1nc(N)nc2c1ncn2[C@@H]1O[C@H](CO[P@@](=O)(N[C@@H](C)C(=O)OCC(C)C)Oc2ccccc2)[C@@H](O)[C@]12CCO2,> 20 µM
11,COc1nc(N)nc2c1ncn2[C@@H]1O[C@H](CO[P@](=O)(N[C@@H](C)C(=O)OC2CCCC2)Oc2ccccc2)[C@@H](O)[C@]12CCO2,> 20 µM
12,O=c1ccn([C@@H]2O[C@H](CO)[C@@H](O)[C@@]23CCCO3)c(=O)[nH]1,> 100 µM
13,COC(=O)[C@H](C)NP(=O)(OC[C@H]1O[C@@H](n2ccc(=O)[nH]c2=O)[C@]2(CCO2)[C@@H]1O)Oc1ccccc1 (mixture of isomers),> 100 µM
14,CCCCOC(=O)[C@H](C)N[P@@](=O)(OC[C@H]1O[C@@H](n2cnc3c(OC)nc(N)nc32)[C@@]2(CCO2)[C@@H]1O)Oc1ccccc1,> 20 µM
15,COC(=O)[C@H](C)NP(=O)(OC[C@H]1O[C@@H](n2ccc(=O)[nH]c2=O)[C@@]2(CCO2)[C@@H]1O)Oc1ccccc1 (mixture of isomers),> 100 µM
16,COC(=O)[C@H](C)NP(=O)(OC[C@H]1O[C@@H](n2cnc3c(OC)nc(N)nc32)[C@@]2(CCO2)[C@@H]1O)Oc1ccccc1 (mixture of isomers),> 20 µM
17,COc1nc(N)nc2c1ncn2[C@@H]1O[C@H](CO[P@](=O)(N[C@@H](C)C(=O)OC(C)C)Oc2ccccc2)[C@@H](O)[C@]12CCO2,> 20 µM
18,Nc1ccn([C@@H]2O[C@H](CO)[C@@H](O)[C@]23CCCO3)c(=O)n1,> 100 µM
19,Nc1ccn([C@@H]2O[C@H](CO)[C@@H](O)[C@@]23CCCO3)c(=O)n1,> 100 µM
20,COc1nc(N)nc2c1ncn2[C@@H]1O[C@H](COP(=O)(N[C@@H](C)C(=O)OCC(C)(C)C)Oc2cccc3ccccc23)[C@@H](O)[C@]12CCO2 (mixture of isomers),> 20 µM
